{"source": "ChEMBL document CHEMBL4017514", "about": "“Discovery of Novel Macrocyclic Hedgehog Pathway Inhibitors Acting by Suppressing the Gli-Mediated Transcription” (J Med Chem, 2017)", "key": {"Mus musculus [1]": {"species_on_record": "Mus musculus", "assay": "Inhibition of hedgehog signaling pathway in mouse C3H10T1/2 cells assessed as downregulation of Shh-induced Gli1 mRNA expression levels at 300 nM after 36 hrs by RT-qPCR analysis", "type": "cell-based", "outline": "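NIH-3T3 or C3H10T1/2 cells treated as indicated for 36 h, then collected for RT-qPCR of Gli1 and ptch1 mRNA. Data given as mean ± SD.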"}, "Mus musculus [2]": {"species_on_record": "Mus musculus", "assay": "Inhibition of hedgehog signaling pathway in mouse NIH/3T3 cells harboring sufu shRNA assessed as downregulation of Gli1 mRNA expression at 300 nM by RT-qPCR analysis", "type": "cell-based"}, "Mus musculus [3]": {"species_on_record": "Mus musculus", "assay": "Inhibition of hedgehog signaling pathway in mouse NIH/3T3 cells harboring sufu shRNA assessed as downregulation of ptch1 mRNA expression at 300 nM by RT-qPCR analysis", "type": "cell-based"}, "[4]": {"target": "T1, Zinc finger protein GLI1 (Homo sapiens) (UniProt P08151)", "T1 sequence (whole entry)": "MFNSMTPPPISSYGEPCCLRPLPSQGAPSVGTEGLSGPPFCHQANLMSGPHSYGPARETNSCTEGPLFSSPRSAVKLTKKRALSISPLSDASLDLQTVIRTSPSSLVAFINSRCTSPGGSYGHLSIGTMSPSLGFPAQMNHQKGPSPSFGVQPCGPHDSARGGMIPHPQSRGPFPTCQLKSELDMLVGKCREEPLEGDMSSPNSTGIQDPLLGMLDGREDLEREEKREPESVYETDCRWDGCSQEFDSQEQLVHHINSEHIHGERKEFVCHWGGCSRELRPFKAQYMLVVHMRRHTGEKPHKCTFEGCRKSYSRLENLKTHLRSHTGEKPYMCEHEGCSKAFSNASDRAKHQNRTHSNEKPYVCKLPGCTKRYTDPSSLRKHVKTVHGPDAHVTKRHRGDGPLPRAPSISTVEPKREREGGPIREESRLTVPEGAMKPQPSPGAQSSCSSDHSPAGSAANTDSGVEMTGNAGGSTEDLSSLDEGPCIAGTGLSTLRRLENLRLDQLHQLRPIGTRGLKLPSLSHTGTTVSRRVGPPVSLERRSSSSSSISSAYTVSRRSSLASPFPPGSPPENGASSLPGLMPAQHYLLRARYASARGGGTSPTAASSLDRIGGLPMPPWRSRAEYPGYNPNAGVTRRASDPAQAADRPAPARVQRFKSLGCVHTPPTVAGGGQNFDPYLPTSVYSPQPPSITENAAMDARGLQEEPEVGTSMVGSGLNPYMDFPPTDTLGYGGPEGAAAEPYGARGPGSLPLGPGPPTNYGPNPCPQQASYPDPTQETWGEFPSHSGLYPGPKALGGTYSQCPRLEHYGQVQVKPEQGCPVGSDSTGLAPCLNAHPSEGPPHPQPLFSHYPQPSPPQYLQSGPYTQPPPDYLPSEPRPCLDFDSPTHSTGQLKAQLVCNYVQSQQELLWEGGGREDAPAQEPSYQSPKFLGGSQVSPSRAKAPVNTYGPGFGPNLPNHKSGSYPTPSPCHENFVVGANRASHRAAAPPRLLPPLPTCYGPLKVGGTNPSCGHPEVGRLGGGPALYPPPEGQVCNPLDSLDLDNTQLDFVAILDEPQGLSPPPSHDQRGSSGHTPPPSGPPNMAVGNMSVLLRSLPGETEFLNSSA", "assay": "Inhibition of biotin-labeled Gli1binding sequence binding to Flag-tagged Gli1 (unknown origin) expressed in mouse NIH/3T3 cells at 1 uM by EMSA", "type": "cell-based", "outline": "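EMSA with biotin-labeled Gli-binding sequence from the twist1 promoter, probing Gli1 DNA binding. Unlabeled Gli-binding sequence served as competitor.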"}, "Mus musculus [5]": {"species_on_record": "Mus musculus", "assay": "Inhibition of hedgehog signaling pathway in mouse NIH/3T3 cells assessed as reduction in edogenous expression of Gli2 protein by immunoblot analysis", "type": "cell-based", "outline": "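NIH-3T3 cells cultured in 10% FBS were exposed to compound at various concentrations for 24 h. Endogenous Gli1 and Gli2 detected by Western blot.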"}, "Mus musculus [6]": {"system": "Mus musculus", "assay": "Downregulation of ptch1 mRNA expression level in athymic nude mouse implanted with mouse Ptch+/- p53-/- medulloblastoma cells at 25 to 50 mg/kg, ip bid for 15 consecutive days measured after 4 hrs of last dosage by RT-qPCR analysis", "type": "functional, organism-based", "outline": "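Same allograft model (n = 5), dosed ip twice daily for 15 days in 0.5% methylcellulose/0.2% Tween-80 suspension. Tumors harvested 4 h after the last dose. Gli1 and ptch1 mRNA quantified by RT-qPCR. Data given as mean ± SD.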"}}, "note": "Active and inactive are the calls of the source. The calls are words filed in the database; no cut-off is given here."}
{"smiles": "COc1ccc(CN2C[C@@H]3CN(S(=O)(=O)c4ccc(Cl)cc4)CC[C@@H]3Oc3c(NC(=O)C4CC4)cccc3C2=O)cc1", "note": "(racemic)", "values": [{"measurement": "inhibition", "setting": "Mus musculus [1]", "result": "Active"}, {"measurement": "inhibition", "setting": "Mus musculus [2]", "result": "Active"}, {"measurement": "inhibition", "setting": "Mus musculus [3]", "result": "Active"}, {"measurement": "inhibition", "setting": "[4]", "result": "inactive"}, {"measurement": "inhibition", "setting": "Mus musculus [5]", "result": "Dose-dependent effect"}, {"measurement": "Activity", "setting": "Mus musculus [6]", "result": "Active"}]}
